Reference: ChEMBL document CHEMBL1140517, “Synthesis, antifungal and antimycobacterial activities of new bis-imidazole derivatives, and prediction of their binding to P450(14DM) by molecular docking and MM/PBSA method” (2007)
In brackets after ≈: the same amount, converted by molar mass.

Experiments:
Assay type in all cases: functional
Candida albicans [1] = experiment: Antimicrobial activity against Candida albicans 3038 after 24 hrs
In short: (§1)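 Broth MIC against clinical Candida isolates (C. albicans 3038 and C. glabrata 123). Compounds were taken from 4 mg/mL DMSO stock solutions (stock, not final concentration). Miconazole and amphotericin B served as reference compounds. Each MIC was determined twice in duplicate experiments and read after 24 h and 48 h of incubation.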

Candida albicans [2] = experiment: Antimicrobial activity against Candida albicans 3038 after 48 hrs; in short: as §1
Nakaseomyces glabratus [3] = experiment: Antimicrobial activity against Candida glabrata 123 after 48 hrs; in short: as §1
Nakaseomyces glabratus [4] = experiment: Antimicrobial activity against Candida glabrata 123 after 24 hrs; in short: as §1
[5] = system: Mycobacterium tuberculosis; experiment: Antimicrobial activity against Mycobacterium tuberculosis H37Rv after 24 hrs
[6] = system: Mycobacterium tuberculosis; experiment: Antimicrobial activity against Mycobacterium tuberculosis H37Rv assessed per disk after 24 hrs

For `O=C(c1ccc(Br)s1)C(Cn1ccnc1)Cn1ccnc1`, the MIC (Candida albicans [1]) was 64 µg/mL (≈ 175 µM), the MIC (Candida albicans [2]) was 64 µg/mL (≈ 175 µM) and the MIC (Nakaseomyces glabratus [3]) was 128 µg/mL (≈ 350 µM). It also gave an MIC (Nakaseomyces glabratus [4]) of 64 µg/mL (≈ 175 µM) and an MIC [5] of 16 µg/mL (≈ 43.8 µM).

`O=C(c1ccc([N+](=O)[O-])cc1)C(Cn1ccnc1)Cn1ccnc1` was tested, and the MIC (Candida albicans [1]) was 128 µg/mL (≈ 393 µM), the MIC (Candida albicans [2]) was over 128 µg/mL and the MIC (Nakaseomyces glabratus [3]) was over 128 µg/mL. For the same compound, the MIC (Nakaseomyces glabratus [4]) was 128 µg/mL (≈ 393 µM) and the MIC [5] was 64 µg/mL (≈ 197 µM).

In the case of `C[C@@H]1[C@H](O)[C@@H](C)/C=C/C=C/C=C/C=C/C=C/C=C/C=C/[C@H](O[C@@H]2O[C@H](C)[C@@H](O)[C@H](N)[C@@H]2O)C[C@@H]2O[C@](O)(C[C@@H](O)C[C@@H](O)[C@H](O)CC[C@@H](O)C[C@@H](O)CC(=O)O[C@H]1C)C[C@H](O)[C@H]2C(=O)O` [AMPHOTERICIN B], the MIC (Candida albicans [1]) is reported as 1 µg/mL (≈ 1.08 µM), the MIC (Candida albicans [2]) is reported as 2 µg/mL (≈ 2.16 µM) and the MIC (Nakaseomyces glabratus [3]) is reported as 2 µg/mL (≈ 2.16 µM). For the same compound, the MIC (Nakaseomyces glabratus [4]) was 0.5 µg/mL (≈ 0.541 µM).

`CO[C@H]1/C=C/O[C@@]2(C)Oc3c(C)c(O)c4c(O)c(c(/C=N/N5CCN(C)CC5)c(O)c4c3C2=O)NC(=O)/C(C)=C\C=C\[C@H](C)[C@H](O)[C@@H](C)[C@@H](O)[C@@H](C)[C@H](OC(C)=O)[C@@H]1C` [RIFAMPIN] was tested, and the MIC [6] was 1 mg.

Work on `O=C(c1ccc(Br)cc1)C(Cn1ccnc1)Cn1ccnc1` yielded an MIC (Candida albicans [1]) of 16 µg/mL (≈ 44.5 µM), an MIC (Candida albicans [2]) of 32 µg/mL (≈ 89.1 µM) and an MIC (Nakaseomyces glabratus [3]) of 64 µg/mL (≈ 178 µM). It also gave an MIC (Nakaseomyces glabratus [4]) of 32 µg/mL (≈ 89.1 µM) and an MIC [5] of 16 µg/mL (≈ 44.5 µM).

Compound `O=C(c1ccc(-c2ccccc2)cc1)C(Cn1ccnc1)Cn1ccnc1` has an MIC (Candida albicans [1]) of 2 µg/mL (≈ 5.61 µM), an MIC (Candida albicans [2]) of 4 µg/mL (≈ 11.2 µM) and an MIC (Nakaseomyces glabratus [3]) of 8 µg/mL (≈ 22.4 µM). The MIC (Nakaseomyces glabratus [4]) was 4 µg/mL (≈ 11.2 µM) and the MIC [5] was 8 µg/mL (≈ 22.4 µM).

Compound `COc1ccc(C(O)C(Cn2ccnc2)Cn2ccnc2)cc1` (stereo not drawn) has an MIC (Candida albicans [1]) of 128 µg/mL (≈ 410 µM), an MIC (Candida albicans [2]) of over 128 µg/mL and an MIC (Nakaseomyces glabratus [3]) of over 128 µg/mL. For the same compound, the MIC (Nakaseomyces glabratus [4]) was 128 µg/mL (≈ 410 µM) and the MIC [5] was 64 µg/mL (≈ 205 µM).

Work on `O=C(c1ccc(Cl)s1)C(Cn1ccnc1)Cn1ccnc1` yielded an MIC (Candida albicans [1]) of 64 µg/mL (≈ 199 µM), an MIC (Candida albicans [2]) of 64 µg/mL (≈ 199 µM) and an MIC (Nakaseomyces glabratus [3]) of 128 µg/mL (≈ 399 µM). It also gave an MIC (Nakaseomyces glabratus [4]) of 64 µg/mL (≈ 199 µM) and an MIC [5] of 16 µg/mL (≈ 49.9 µM).

Compound `Cc1ccc(C(=O)C(Cn2ccnc2)Cn2ccnc2)cc1` has an MIC (Candida albicans [1]) of 64 µg/mL (≈ 217 µM), an MIC (Candida albicans [2]) of 128 µg/mL (≈ 435 µM) and an MIC (Nakaseomyces glabratus [3]) of 128 µg/mL (≈ 435 µM). The MIC (Nakaseomyces glabratus [4]) was 128 µg/mL (≈ 435 µM) and the MIC [5] was 8 µg/mL (≈ 27.2 µM).

Work on `O=C(c1ccc(Cl)cc1)C(Cn1ccnc1)Cn1ccnc1` yielded an MIC (Candida albicans [1]) of 16 µg/mL (≈ 50.8 µM), an MIC (Candida albicans [2]) of 32 µg/mL (≈ 102 µM) and an MIC (Nakaseomyces glabratus [3]) of 64 µg/mL (≈ 203 µM). For the same compound, the MIC (Nakaseomyces glabratus [4]) was 32 µg/mL (≈ 102 µM) and the MIC [5] was 16 µg/mL (≈ 50.8 µM).

For `O=C(c1cccs1)C(Cn1ccnc1)Cn1ccnc1`, the MIC (Candida albicans [1]) was 128 µg/mL (≈ 447 µM), the MIC (Candida albicans [2]) was 128 µg/mL (≈ 447 µM) and the MIC (Nakaseomyces glabratus [3]) was 128 µg/mL (≈ 447 µM). For the same compound, the MIC (Nakaseomyces glabratus [4]) was 128 µg/mL (≈ 447 µM) and the MIC [5] was 16 µg/mL (≈ 55.9 µM).

In the case of `COc1ccc(C(=O)C(Cn2ccnc2)Cn2ccnc2)cc1`, the MIC (Candida albicans [1]) is reported as 64 µg/mL (≈ 206 µM), the MIC (Candida albicans [2]) is reported as 128 µg/mL (≈ 412 µM) and the MIC (Nakaseomyces glabratus [3]) is reported as 128 µg/mL (≈ 412 µM). It also gave an MIC (Nakaseomyces glabratus [4]) of 128 µg/mL (≈ 412 µM) and an MIC [5] of 16 µg/mL (≈ 51.6 µM).

`O=C(c1ccccc1)C(Cn1ccnc1)Cn1ccnc1` was tested, and the MIC (Candida albicans [1]) was 64 µg/mL (≈ 228 µM), the MIC (Candida albicans [2]) was 64 µg/mL (≈ 228 µM) and the MIC (Nakaseomyces glabratus [3]) was 128 µg/mL (≈ 457 µM). For the same compound, the MIC (Nakaseomyces glabratus [4]) was 128 µg/mL (≈ 457 µM) and the MIC [5] was 16 µg/mL (≈ 57.1 µM).

`O=C(c1ccc(F)cc1)C(Cn1ccnc1)Cn1ccnc1` was tested, and the MIC (Candida albicans [1]) was 64 µg/mL (≈ 215 µM), the MIC (Candida albicans [2]) was 128 µg/mL (≈ 429 µM) and the MIC (Nakaseomyces glabratus [3]) was 128 µg/mL (≈ 429 µM). The MIC (Nakaseomyces glabratus [4]) was 128 µg/mL (≈ 429 µM) and the MIC [5] was 16 µg/mL (≈ 53.6 µM).

Compound `Clc1ccc(COC(Cn2ccnc2)c2ccc(Cl)cc2Cl)c(Cl)c1` (stereo not drawn) [MICONAZOLE] has an MIC (Candida albicans [1]) of 2.5 µg/mL (≈ 6.01 µM), an MIC (Candida albicans [2]) of 5 µg/mL (≈ 12 µM) and an MIC (Nakaseomyces glabratus [3]) of 2.5 µg/mL (≈ 6.01 µM). For the same compound, the MIC (Nakaseomyces glabratus [4]) was 1.25 µg/mL (≈ 3 µM).

With `OC(c1ccc(Br)cc1)C(Cn1ccnc1)Cn1ccnc1` (stereo not drawn) the MIC (Candida albicans [1]) was 128 µg/mL (≈ 354 µM), the MIC (Candida albicans [2]) was over 128 µg/mL and the MIC (Nakaseomyces glabratus [4]) was 128 µg/mL (≈ 354 µM). The MIC [5] was 8 µg/mL (≈ 22.1 µM).
